Data on three compounds can be found in paper PMC10935467 (Acta Pharmaceutica Sinica. B, 2023).

Where a SMILES comes first, the peptide text is derived from it. Where no end group is shown, it is not given here. [ ]: non-standard residue; d: D form.

For data set [1], the target named is hPD-1/hPD-L1 (Homo sapiens, UniProt Q9NZQ7). Put plainly: Blocking assay of hPD-1/hPD-L1 interaction. The note with it: 100 μmol/L, n = 3, compared with OPBP-1(8–12). The data set is classed as binding.
Data set [2] relates to H22 tumors in BALB/c mice. Put plainly: H22 tumor model. Format: in vivo, mouse. The note with it: daily for 14 days, LFP-D1 3 mg/kg, LFOP 5.8 mg/kg, n = 5. In short, it runs like this: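 H22 cells (2 × 10^6) are injected subcutaneously into the right flank of six-week-old female BALB/c mice. Dosing is daily once tumors reach about 50 mm3: 3 mg/kg, 2.5 mg/kg, both combined, or 5.8 mg/kg of the fused peptide (equimolar to 3 mg/kg). Tumor volume (½ × length × width × height) and body weight are recorded every two days over 14 days of treatment.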

Data set [3] in a line: In vivo toxicity analysis in MC38 tumor-bearing mice. The arrangement: species or system mouse.
In data set [4] the target is T1, human LAG-3/FGL1 (Homo sapiens, UniProt P18627).
T1 sequence (P18627 23-525): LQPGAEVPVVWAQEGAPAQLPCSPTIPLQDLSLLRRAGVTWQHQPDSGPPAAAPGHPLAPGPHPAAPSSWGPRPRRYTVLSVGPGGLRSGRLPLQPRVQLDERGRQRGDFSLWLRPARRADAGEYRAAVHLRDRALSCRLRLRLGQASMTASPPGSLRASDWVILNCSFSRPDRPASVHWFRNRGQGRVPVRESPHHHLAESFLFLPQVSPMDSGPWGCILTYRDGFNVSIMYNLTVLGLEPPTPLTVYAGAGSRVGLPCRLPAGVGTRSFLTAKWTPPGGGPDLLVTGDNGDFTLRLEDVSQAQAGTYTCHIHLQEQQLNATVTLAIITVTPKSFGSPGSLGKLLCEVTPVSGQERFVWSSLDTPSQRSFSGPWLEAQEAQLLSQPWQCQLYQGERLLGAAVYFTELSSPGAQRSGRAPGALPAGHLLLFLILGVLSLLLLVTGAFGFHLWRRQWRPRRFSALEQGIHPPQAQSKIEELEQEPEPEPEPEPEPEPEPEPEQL
Nature of the data set: Blocking assay of hLAG-3/hFGL1 interaction on CHO-K1-hLAG-3 cells. Format: binding. The note with it: 100 μmol/L, n = 3, compared with LFP-D1. In short, it runs like this:
(§1)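 Cells stably expressing human (CHO-K1-hLAG-3) or mouse (CHO-K1-mLAG-3) LAG-3 are pre-incubated with test peptide at graded concentrations for 30 min at 4 °C. Recombinant FGL1-Fc of the matching species is then added for 30 min at 4 °C, followed by PE anti-human IgG1 (anti-Fc). MFI is read by flow cytometry. Blocking % = (MFI no-peptide control − MFI peptide)/MFI no-peptide control × 100. Cells given only anti-Fc-PE serve as background. IC50 is taken from dose–response curves.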

The subject of data set [5] is MC38 tumors in C57BL/6 mice. Put plainly: MC38 tumor model, LFOP alone or combined with radiotherapy. Format: in vivo, mouse. In short, it runs like this: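 In MC38 tumor-bearing C57BL/6 mice, tumors of about 100 mm3 receive local 20 Gy irradiation. Test peptide at 5.8 mg/kg is given starting the same day, with or without irradiation; saline and RT-alone groups are included. Tumor volume (½ × length × width × height) and body weight are recorded every two days for 14 days, and tumors are weighed at the end. n = 5.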

Data set [6] has as its target T2, mouse LAG-3/FGL1 (Mus musculus, UniProt Q61790).
T2 sequence (Q61790 24-521): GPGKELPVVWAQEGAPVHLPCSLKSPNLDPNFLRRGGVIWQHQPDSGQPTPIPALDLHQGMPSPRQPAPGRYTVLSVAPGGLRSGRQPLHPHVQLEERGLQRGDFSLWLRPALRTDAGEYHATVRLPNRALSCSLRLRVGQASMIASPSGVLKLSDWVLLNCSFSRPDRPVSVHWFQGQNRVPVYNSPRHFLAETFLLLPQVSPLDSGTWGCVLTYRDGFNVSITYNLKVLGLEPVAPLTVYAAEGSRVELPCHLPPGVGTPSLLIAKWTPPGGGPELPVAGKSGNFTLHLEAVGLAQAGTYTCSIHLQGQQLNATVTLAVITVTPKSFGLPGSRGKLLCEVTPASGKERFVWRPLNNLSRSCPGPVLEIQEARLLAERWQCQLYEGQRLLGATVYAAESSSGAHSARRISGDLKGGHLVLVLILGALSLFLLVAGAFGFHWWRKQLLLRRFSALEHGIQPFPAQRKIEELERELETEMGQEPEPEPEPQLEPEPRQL
Put plainly: Blocking assay of mLAG-3/mFGL1 interaction on CHO-K1-mLAG-3 cells. The data set is classed as binding. In short, it runs like this:
as §1

For data set [7], the target named is T3, Human LAG-3-His protein (Homo sapiens, UniProt P18627).
T3 sequence (P18627 23-525): T1 sequence (P18627 23-525)
Nature of the data set: MST binding affinity to hLAG-3. Put shortly:
(§2)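 His-tagged LAG-3 (human or mouse) is labeled with RED-tris-NTA 2nd-generation dye. Test peptide is serially diluted in PBST (0.05% Tween-20) and mixed with an equal volume of labeled protein at room temperature for 5 min. Samples are loaded into capillaries for microscale thermophoresis, and KD is fitted from the dose–response curves.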

The target of data set [8] is T4, mouse LAG-3-His protein (Mus musculus, UniProt Q61790).
T4 sequence (Q61790 24-521): T2 sequence (Q61790 24-521)
Nature of the data set: MST binding affinity to mLAG-3. In short, it runs like this:
as §2

Setting [9] is: LFP-D1 treatment vs normal saline, n = 5.

Chain of hPD-1/hPD-L1 (Q9NZQ7 19-239 limits assumed): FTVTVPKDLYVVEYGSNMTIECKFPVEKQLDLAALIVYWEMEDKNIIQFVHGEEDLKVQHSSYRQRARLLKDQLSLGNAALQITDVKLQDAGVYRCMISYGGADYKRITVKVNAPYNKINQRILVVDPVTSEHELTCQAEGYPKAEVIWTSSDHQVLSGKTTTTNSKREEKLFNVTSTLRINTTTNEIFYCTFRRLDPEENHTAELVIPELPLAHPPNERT

In the case of `CSCC[C@@H](N)C(=O)N[C@@H](Cc1c[nH]cn1)C(=O)N[C@@H](CCCNC(=N)N)C(=O)N1CCC[C@H]1C(=O)N1CCC[C@H]1C(=O)N[C@@H](CO)C(=O)N[C@@H](C(=O)NCC(=O)N[C@@H](CO)C(=O)N[C@H](CCCNC(=N)N)C(=O)N[C@@H](C(=O)N[C@H](Cc1ccc(O)cc1)C(=O)N[C@H](CO)C(=O)N[C@H](Cc1ccccc1)C(=O)O)C(C)C)[C@H](C)O` [LFOP] (H-[dM]HRPPS[dT]GS[dR][dV][dY][dS][dF]-OH; N-terminus and C-terminus assumed), the “Blocking efficacy on hPD-1/hPD-L1 interaction” value in data set [1] is reported as “in line with its parental peptide”. In data set [2], the “Tumor growth in H22 tumor model” value is given as “significantly inhibited the tumor growth”. For the same compound, the “Histopathology of major organs (H&E staining)” value in data set [3] (heart, liver, spleen, lung, kidney after treatment with LFOP, RT or both) is listed as “no abnormalities”. Moreover, in data set [3] (normal saline, RT 20 Gy, LFOP 5.8 mg/kg, LFOP + RT, 14 days, n = 5), the “Body weight of the mice among groups at ultimate time” value is given as “no significant differences”. Moreover, the “ALT and AST levels in serum” value in data set [3] (normal saline, RT 20 Gy, LFOP 5.8 mg/kg, LFOP + RT, n = 5) was “indiscriminate”. In addition, the “Blocking efficacy on hLAG-3/hFGL1 interaction” value in data set [4] was “in line with its parental peptide”. The “Tumor progression of MC38 tumors” value in data set [5] (LFOP 5.8 mg/kg alone, 14 days, n = 5) is “slowed tumor progression”. In addition, the “Tumor growth of MC38 tumors” value in data set [5] (LFOP 5.8 mg/kg combined with RT (local 20 Gy), 14 days, n = 5) was “effectively controlled tumor growth even partial regression”. Further, the Tregs after treatment result in data set [5] (treatment with LFOP, data not shown) was “decreased”.
As a reminder, the IC50 is the point on the concentration scale where inhibition reaches its midpoint. Higher therefore signals a need for much substance. By Kd is commonly meant the constant that tells how readily two partners part at equilibrium. A high value points to weaker binding. In data set [6], `CSCC[C@@H](N)C(=O)N[C@@H](Cc1c[nH]cn1)C(=O)N[C@@H](CCCNC(=N)N)C(=O)N1CCC[C@H]1C(=O)N1CCC[C@H]1C(=O)N[C@@H](CO)C(=O)N[C@@H](C(=O)O)[C@H](C)O` [LFP-D1] (H-[dM]HRPPS[dT]-OH) displayed an IC50 of 17.5 ± 2.2 µM. In addition, the Liver index entry in data set [3] (LFP-D1 treatment vs normal saline, liver weight (mg) to body weight (g), n = 5) is given as “no significant difference”. In addition, in data set [3] (setting [9]), the “ALT level in mice serum” value is on record as “no significant difference” and the “AST level in mice serum” value is recorded as “no significant difference”. The compound further gave a Kd in data set [7] of 15.7 ± 6.7 µM. In data set [8], this compound had a Kd of 10.9 ± 3.3 µM.
The compound MHRPPST [LFP-6] gave an IC50 in data set [6] of 47.2 ± 2.2 µM. Also, the values for the Kd in data set [7] and in data set [8] were 16.1 ± 5.5 µM and 14.6 ± 3.3 µM, respectively.
